Reference: ChEMBL document CHEMBL1806428, “Design and synthesis of spiro derivatives of parthenin as novel anti-cancer agents” (Eur J Med Chem, 2011)
Active and inactive are the calls of the source. The rule behind the calls is not given here.

How the values were obtained:
[1] = Antitumor activity against mouse Ehrlich Ascites tumor xenografted in Swiss albino mouse assessed as tumor growth inhibition at 50 mg/kg, ip administered for 9 days measured on day 13; type: functional; conditions: route intraperitoneal, read-out: GI
[2] = Antitumor activity against mouse Ehrlich Ascites tumor xenografted in Swiss albino mouse assessed as tumor growth inhibition at 100 mg/kg, ip administered for 9 days measured on day 13; type: functional; conditions: route intraperitoneal, read-out: GI
Ehrlich [3] = experiment: Antitumor activity against mouse EAC cells transplanted in ip dosed Swiss albino mouse assessed as tumor growth inhibition administered for 9 days; type: functional, organism-based
Method in brief: (§1)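 EAC ascites model: mice of the same sex, 20 ± 3 g, injected intraperitoneally with 1 × 10^7 cells from a donor bearing 8–10 day old ascites tumor (day 0). Randomised the next day, 7 per test group and 10 controls. Doses were suspended in 1% gum acacia and given i.p. for nine consecutive days; controls received saline 0.2 mL i.p. On day 12, ascitic fluid volume and tumor cell count were measured, and % inhibition was calculated from cell number versus control.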

[4] = biological target: Transcription factor p65 (Homo sapiens) (UniProt Q04206); experiment: Inhibition of NF-kappaB p65 subunit transcriptional activity in human SW620 cells at 5 uM by Western blot analysis; type: cell-based; conditions: SW-620
Method in brief: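 SW-620 cells (5 × 10^6) exposed to 5 for the indicated times. Washed in ice-cold PBS, lysed in Hepes pH 7.9 buffer with KCl, EDTA, EGTA, DTT, PMSF, NaF, vanadate and protease inhibitors, then NP-40 0.5%. Cytosol taken after 8000 × g. Nuclear fraction extracted with 20% glycerol and 0.4 M KCl on ice for 30 min, spun at 13,000 × g. NF-κB assessed by western blot.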

[5] = Antitumor activity against mouse EAC cells transplanted in Swiss albino mouse assessed as decrease in astic fluid volume at 10 mg/kg, ip administered for 9 days (reference value: 4.57+/-0.39 mL); type: functional, Ehrlich; conditions: route intraperitoneal; method in brief: as §1
[6] = Antitumor activity against mouse EAC cells transplanted in Swiss albino mouse assessed as decrease in astic fluid volume at 25 mg/kg, ip administered for 9 days (reference value: 4.57+/-0.39 mL); type: functional, Ehrlich; conditions: route intraperitoneal
[7] = Antitumor activity against mouse EAC cells transplanted in Swiss albino mouse assessed as decrease in astic fluid volume at 50 mg/kg, ip administered for 9 days (reference value: 4.57+/-0.39 mL); type: functional, Ehrlich; conditions: route intraperitoneal
[8] = Antitumor activity against mouse EAC cells transplanted in Swiss albino mouse assessed as decrease in astic fluid volume at 100 mg/kg, ip administered for 9 days (reference value: 4.57+/-0.39 mL); type: functional, Ehrlich; conditions: route intraperitoneal
Mus musculus [9] = experiment: Toxicity in Swiss albino mouse transplanted with EAC cells assessed as mortality at 200 mg/kg, ip administered for 9 days measured on day 3rd; type: organism-based, Ehrlich; design: dose 200 mg/kg, route intraperitoneal; conditions: in vivo, 216 h; method in brief: as §1
Ehrlich [10] = experiment: Antitumor activity against mouse EAC cells transplanted in Swiss albino mouse assessed as decrease in tumor cells in ascetic fluid at 10 mg/kg, ip administered for 9 days (reference value: 4.57+/-0.39 mL); type: functional, organism-based; design: dose 10 mg/kg; method in brief: as §1
Ehrlich [11] = experiment: Antitumor activity against mouse EAC cells transplanted in Swiss albino mouse assessed as decrease in tumor cells in ascetic fluid at 25 mg/kg, ip administered for 9 days (reference value: 4.57+/-0.39 mL); type: functional, organism-based; design: dose 25 mg/kg
Ehrlich [12] = experiment: Antitumor activity against mouse EAC cells transplanted in Swiss albino mouse assessed as decrease in tumor cells in ascetic fluid at 50 mg/kg, ip administered for 9 days (reference value: 4.57+/-0.39 mL); type: functional, organism-based; design: dose 50 mg/kg
Ehrlich [13] = experiment: Antitumor activity against mouse EAC cells transplanted in Swiss albino mouse assessed as decrease in tumor cells in ascetic fluid at 100 mg/kg, ip administered for 9 days (reference value: 4.57+/-0.39 mL); type: functional, organism-based; design: dose 100 mg/kg
[14] = Antitumor activity against mouse EAC cells transplanted in Swiss albino mouse assessed as tumor growth inhibition at 10 mg/kg, ip administered for 9 days (reference value: 4.57+/-0.39 mL); type: functional; conditions: Ehrlich, 216 h, route intraperitoneal, read-out: GI; method in brief: as §1
[15] = Antitumor activity against mouse EAC cells transplanted in Swiss albino mouse assessed as tumor growth inhibition at 25 mg/kg, ip administered for 9 days (reference value: 4.57+/-0.39 mL); type: functional; conditions: Ehrlich, 216 h, route intraperitoneal, read-out: GI
[16] = Antitumor activity against mouse EAC cells transplanted in Swiss albino mouse assessed as tumor growth inhibition at 50 mg/kg, ip administered for 9 days (reference value: 4.57+/-0.39 mL); type: functional; conditions: Ehrlich, 216 h, route intraperitoneal, read-out: GI
[17] = Antitumor activity against mouse EAC cells transplanted in Swiss albino mouse assessed as tumor growth inhibition at 100 mg/kg, ip administered for 9 days (reference value: 4.57+/-0.39 mL); type: functional; conditions: Ehrlich, 216 h, route intraperitoneal, read-out: GI
[18] = Partition coefficient, log P of the compound; type: physicochemical; conditions: octanol/water
Mus musculus [19] = experiment: Toxicity in ip dosed Swiss albino mouse transplanted with mouse EAC cells assessed as mortality administered for 9 days; type: organism-based, Ehrlich; conditions: in vivo, 216 h; method in brief: as §1
SW-620 [20] = experiment: Cytotoxicity against human SW620 cells assessed as cell growth after 48 hrs by sulforhodamine B assay; type: functional, cell-based; conditions: Homo sapiens, SW-620, 48 h
Method in brief: (§2)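 Log-phase cells seeded at 10^4/well and allowed to attach for 24 h at 37 °C, 5% CO2. Exposed for 48 h to 0.1–100 (1:10 serial dilutions), four replicate wells per condition. Fixed with cold 50% TCA for 1 h at 4 °C, stained with sulforhodamine B, dye dissolved in Tris, OD read at 540 nm. Blank-subtracted growth expressed relative to untreated cells (100%); IC50 reported.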

DU-145 = experiment: Cytotoxicity against human DU145 cells assessed as cell growth after 48 hrs by sulforhodamine B assay; type: functional, cell-based; conditions: Homo sapiens, DU-145, 48 h; method in brief: as §2
PC-3 = experiment: Cytotoxicity against human PC3 cells assessed as cell growth after 48 hrs by sulforhodamine B assay; type: functional, cell-based; conditions: Homo sapiens, PC-3, 48 h; method in brief: as §2
SW-620 [21] = experiment: Induction of apoptosis in human SW620 cells assessed as DNA fragmentation at 50 uM after 24 hrs by gel electrophoresis; type: functional, cell-based
Method in brief: (§3)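 SW-620 cells (2 × 10^6 per 60 mm plate) treated for 24 h at 10, 50 or 100. Pellets lysed in 10 mM EDTA, 50 mM Tris pH 8.0, 0.5% SDS and proteinase K 0.5 mg/mL at 50 °C for 1 h. DNA heated briefly to 70 °C and run on 1.5% agarose at 50 V for 2–3 h. Untreated cells served as control; camptothecin as positive control.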

SW-620 [22] = experiment: Induction of apoptosis in human SW620 cells assessed as DNA fragmentation at 100 uM after 24 hrs by gel electrophoresis; type: functional, cell-based; method in brief: as §3
SW-620 [23] = experiment: Cell cycle arrest in human SW620 cells assessed as increase in sub-G1 DNA content at 5 uM after 24 hrs using propidium iodide staining by flow cytometry (reference value: 3.45%); type: functional
SW-620 [24] = experiment: Cell cycle arrest in human SW620 cells assessed as increase in sub-G1 DNA content at 1 uM after 24 hrs using propidium iodide staining by flow cytometry (reference value: 3.45%); type: functional
SW-620 [25] = experiment: Cell cycle arrest in human SW620 cells assessed as increase in sub-G1 DNA content at 10 uM after 24 hrs using propidium iodide staining by flow cytometry (reference value: 3.45%); type: functional
SW-620 [26] = experiment: Cell cycle arrest in human SW620 cells assessed as increase in sub-G1 DNA content at 50 uM after 24 hrs using propidium iodide staining by flow cytometry (reference value: 3.45%); type: functional
SW-620 [27] = experiment: Induction of apoptosis in human SW620 cells assessed as blockage of G1-phase at 50 uM after 24 hrs using propidium iodide staining by flow cytometry; type: functional, cell-based
Mus musculus [28] = experiment: Antitumor activity against mouse Ehrlich Ascites tumor xenografted in ip dosed Swiss albino mouse assessed as tumor growth administered for 9 days; type: functional, organism-based
[29] = Antitumor activity against mouse Ehrlich Ascites tumor xenografted in Swiss albino mouse assessed as decrease in tumor weight at 10 mg/kg, ip administered for 9 days (reference value: 1708+/-51.07 mg); type: functional; conditions: route intraperitoneal
[30] = Antitumor activity against mouse Ehrlich Ascites tumor xenografted in Swiss albino mouse assessed as decrease in tumor weight at 25 mg/kg, ip administered for 9 days (reference value: 1708+/-51.07 mg); type: functional; conditions: route intraperitoneal
[31] = Antitumor activity against mouse Ehrlich Ascites tumor xenografted in Swiss albino mouse assessed as decrease in tumor weight at 50 mg/kg, ip administered for 9 days (reference value: 1708+/-51.07 mg); type: functional; conditions: route intraperitoneal
[32] = Antitumor activity against mouse Ehrlich Ascites tumor xenografted in Swiss albino mouse assessed as decrease in tumor weight at 100 mg/kg, ip administered for 9 days (reference value: 1708+/-51.07 mg); type: functional; conditions: route intraperitoneal
Mus musculus [33] = experiment: Toxicity in Swiss albino mouse model of Ehrlich Ascites tumor assessed as mortality at 200 mg/kg, ip administered for 9 days measured on third day; type: organism-based; design: dose 200 mg/kg, route intraperitoneal; conditions: in vivo, 216 h
[34] = Antitumor activity against mouse Ehrlich Ascites tumor xenografted in Swiss albino mouse assessed as tumor growth inhibition at 10 mg/kg, ip administered for 9 days measured on day 13; type: functional; conditions: route intraperitoneal, read-out: GI
[35] = Antitumor activity against mouse Ehrlich Ascites tumor xenografted in Swiss albino mouse assessed as tumor growth inhibition at 25 mg/kg, ip administered for 9 days measured on day 13; type: functional; conditions: route intraperitoneal, read-out: GI

Sequence of Transcription factor p65 (Homo sapiens) (Q04206 whole entry): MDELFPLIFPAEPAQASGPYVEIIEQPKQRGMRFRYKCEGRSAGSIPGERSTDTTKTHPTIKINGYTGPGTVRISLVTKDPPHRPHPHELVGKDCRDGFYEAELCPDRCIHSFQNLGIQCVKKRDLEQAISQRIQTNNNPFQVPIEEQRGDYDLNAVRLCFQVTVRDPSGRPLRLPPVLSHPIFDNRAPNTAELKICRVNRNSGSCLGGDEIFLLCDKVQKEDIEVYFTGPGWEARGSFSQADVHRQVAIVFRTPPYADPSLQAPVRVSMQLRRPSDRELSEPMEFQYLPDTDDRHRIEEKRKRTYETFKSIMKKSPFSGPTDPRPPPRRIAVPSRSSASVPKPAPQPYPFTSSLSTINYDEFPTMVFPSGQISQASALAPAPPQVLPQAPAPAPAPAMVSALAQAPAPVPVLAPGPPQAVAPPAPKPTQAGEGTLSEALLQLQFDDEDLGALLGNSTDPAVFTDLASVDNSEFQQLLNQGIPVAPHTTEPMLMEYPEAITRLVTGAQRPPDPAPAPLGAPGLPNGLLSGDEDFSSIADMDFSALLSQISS

## C[C@H]1CC[C@@H]2[C@@H](OC(=O)[C@]23CC(c2c4ccccc4cc4ccccc24)=NO3)[C@]2(C)C(=O)C=C[C@@]12O
[1]
  inhibition in vivo at 50 mg/kg: 22%
[2]
  inhibition in vivo at 100 mg/kg: 35.1%
Ehrlich [3]
  growth inhibition (GI): Dose-dependent effect
[4]
  inhibition: Active
[5]
  Activity: 4.07 mL
[6]
  Activity: 3.62 mL
[7]
  Activity: 2.85 mL
[8]
  Activity: 2.07 mL
Mus musculus [9]
  Activity: Toxic
Ehrlich [10]
  Activity: Active
Ehrlich [11]
  Activity: Active
Ehrlich [12]
  Activity: Active
Ehrlich [13]
  Activity: Active
[14]
  inhibition in vivo at 10 mg/kg: 7.74%
[15]
  inhibition in vivo at 25 mg/kg: 19.2%
[16]
  inhibition in vivo at 50 mg/kg: 27.2%
[17]
  inhibition in vivo at 100 mg/kg: 60.5%
[18]
  logP: 3.71
Mus musculus [19]
  Activity: Toxic
SW-620 [20]
  IC50: 4.3 µM
DU-145
  IC50: 4.6 µM
PC-3
  IC50: 4.9 µM
SW-620 [21]
  Activity: Active
SW-620 [22]
  Activity: Active
SW-620 [23]
  Activity: 33.09%
SW-620 [24]
  Activity: 6.58%
SW-620 [25]
  Activity: 33.2%
SW-620 [26]
  Activity: 55%
SW-620 [27]
  Activity: Active
Mus musculus [28]
  growth inhibition (GI): Dose-dependent effect
[29]
  Activity: 1547.14 mg
[30]
  Activity: 1445.71 mg
[31]
  Activity: 1332.14 mg
[32]
  Activity: 1108.57 mg
Mus musculus [33]
  Activity: Toxic
[34]
  inhibition in vivo at 10 mg/kg: 9.44%
[35]
  inhibition in vivo at 25 mg/kg: 15.4%
